# Test results taken from ChEMBL document CHEMBL1789904, “Imaging of Plasmodium liver stages to drive next-generation antimalarial drug discovery” (Science, 2011).
# pIC50: −log10 of the molar value.
# Test system: Plasmodium yoelii
# Assay: NOVARTIS: Antimalarial liver stage activity measured as reduction in Plasmodium yoelii schizont area in HepG2-A16-CD81 cells by immuno-fluorescence, and median schizont size at 10uM compound concentration
# Format: functional, organism-based
# Details: for pIC50: Plasmodium yoelii, HepG2-A16-CD81
# Summary of the method: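 Host and parasite nuclei stained with Hoechst 33342, parasites with αPyHSP70 antibody; 25 images per well by high-content imaging; median parasite (schizont) area measured by automated image analysis, ~50 schizonts per experiment, two or more independent experiments.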
SMILES,Schizont size [um],pIC50
O=C(c1cccc(Cl)c1)N1CCN(c2ccc([N+](=O)[O-])c(NC3CC3)c2)CC1,102.71,5.49
COc1ccc(C2CC(=O)C3=C(C2)NC(C)=C(C(=O)OC2CCCC2)C3c2ccc([N+](=O)[O-])cc2)cc1OC (configuration not stated),103.85,5.41
Cl.OCCNc1nc(Nc2ccc(F)cc2)nc2ccccc12,91.12,6.87
Oc1c(C(Nc2ccccn2)c2cccc(Cl)c2Cl)ccc2cccnc12 (configuration not stated),23.8,6.40
CCN(CC)CCCN(Cc1cc2ccc(C)cc2[nH]c1=O)C(=S)Nc1cccc(Cl)c1,58.76,6.35
O=c1c2c([nH]c3ccccc13)CCCC2,39.45,6.30
O=c1c2ccccc2[nH]c2ccc(F)cc12,29.64,6.65
CCOc1ccc(NC(=O)C(C)Sc2nc3ccccc3[nH]2)cc1 (configuration not stated),194.87,< 5.00
CCCC(=O)NC(c1ccc(Cl)cc1)c1ccc2cccnc2c1O (configuration not stated),14.09,6.72
O=[N+]([O-])c1ccc(N2CCCN(C(=S)Nc3ccc(F)cc3Br)CC2)nc1,120.24,5.34
CCCc1nc2ccc(NC(=O)c3ccco3)cc2c(=O)n1Cc1ccc(-c2ccccc2)cc1,25.78,6.51
O=C1C2=C(Nc3ccccc3SC2c2ccc(OCc3ccccc3)cc2)c2ccccc21 (configuration not stated),23.17,7.24
Cc1nc2ccc(Br)cc2c(O)c1CC(C)C,30.79,6.61
Oc1c(CN2CCN(Cc3ccc4cccnc4c3O)CC2)ccc2cccnc12,21.19,7.02
CCCN(C(=O)Nc1c(C(C)C)cccc1C(C)C)C(CC)c1nc2ccccc2c(=O)n1-c1cccc(C)c1 (configuration not stated),–,5.20
COc1ccccc1Nc1nc(NCc2ccccc2)c2ccccc2n1.Cl,40.29,7.04
O=C(c1cccs1)N1CCN(c2ccc([N+](=O)[O-])c(NC3CC3)c2)CC1,83.6,6.16
O=C(c1ccc2nc(N3CCCCC3)sc2c1)N1CCN(Cc2ccc3c(c2)OCO3)CC1,168.67,< 5.04
N#Cc1ccc(NC(=O)NC2CC3CCCC(C2)N3CCc2ccccc2)cc1 (configuration not stated),62,6.30
OC1=C2C(=Nc3ccccc3SC2c2cccs2)c2ccccc21 (configuration not stated),25.89,7.04
COc1ccc(C(NC(=O)c2cccnc2)c2cc(Cl)c3cccnc3c2O)cc1 (configuration not stated),21.08,6.27
Cc1[nH]c2ccccc2c(=O)c1Br,29.43,6.67
CC(=O)N(C1=C(N2CCOCC2)C(=O)c2ccccc2C1=O)c1ccc(I)cc1,50.1,6.22
CCc1c(C#N)c(N)nc(SCC(=O)c2ccc(C)cc2)c1C#N,189.13,< 5.00
Brc1ccc(-c2cn3c([n+]2-c2ccccc2)SCC3)cc1.[Br-],78.7,6.08
O=C(O)Cn1cnc2nc3n(c2c1=O)CCC3,183.18,< 6.11
Cc1nc2cc(-c3ccc(I)cc3)nn2c(O)c1C,35.28,6.93

SMILES,Schizont size [um],pIC50
COc1ccc2nc(C)cc(Nc3ccc(Oc4ccc(Cl)c5ccccc45)c(Cl)c3)c2c1,22.65,6.57
Cc1ccc(C2Sc3ccccc3NC3=C2C(=O)c2ccccc23)cc1 (configuration not stated),27.03,6.56
Cc1cccc2c1[nH]c1nc(SCC(C)C)nnc12,36.43,6.82
CC[C@H]1CN2CCc3cc(OC)c(OC)cc3[C@@H]2C[C@@H]1C[C@H]1NCCc2cc(OC)c(OC)cc21 [EMETINE],26.51,8.13
CCC1CN2CCc3cc(OC)c(OC)cc3C2CC1CC1NCCc2cc(OC)c(OC)cc21.Cl (configuration not stated),13.78,7.10
O=c1c2ccccc2[nH]c2ccc(I)cc12,24.95,6.98
Cc1cccc(N2C(N)=NC(N)=NC2(C)C)c1.Cl,38.51,8.37
S=C(NN=Cc1ccccn1)NC1CC2CC1C1C=CCC21 (configuration not stated),27.45,7.59
CCOC(=O)C1=C(C)NC2=C(C(=O)C(C(=O)OCC)C(c3ccccc3OC)C2)C1c1ccc([N+](=O)[O-])cc1 (configuration not stated),76.3,6.47
COc1ccc2[nH]c(SCC(=O)Nc3cccc(NC(=O)CSc4nc5cc(OC)ccc5[nH]4)n3)nc2c1,180.05,< 5.03
CN(C)c1cc[n+](CC(=O)Nc2ccc(Cl)cc2)cc1.[Cl-],69.62,6.23
Cc1ccc2nc3nc4c(C)cccc4c(N)c3cc2c1,22.23,7.32
Cc1oc2c(c1C(=O)NCCCn1ccnc1)C(=O)c1ccccc1C2=O,12.53,6.93
Clc1ccccc1-c1nc([P+](c2ccccc2)(c2ccccc2)c2ccccc2)c(N2CCOCC2)o1,20.56,7.02
CCCN[P+](CC(C)C)(NCCC)NCCC,27.24,6.55
COc1cncc(-c2cncc(-c3ccc(C)cc3)n2)c1,–,< 5.00
CCCc1nc2ccc(NC(=O)c3ccccc3F)cc2c(=O)n1Cc1ccc(-c2ccccc2)cc1,–,5.76
CC(=O)N(C)C1=C(N2CCOCC2)C(=O)c2ccccc2C1=O,38.72,6.64
COc1ccc2cc3[n+](cc2c1OC)CCc1cc2c(cc1-3)OCO2.[Cl-] [BERBERINE CHLORIDE],102.08,6.26
CCN(CC)CCCC(C)Nc1c2ccc(Cl)cc2nc2ccc(OC)cc12 (configuration not stated) [QUINACRINE],26.3,6.78
N#CC1=C(N)Oc2c3c(c4ccccc4c2C1c1ccc(F)cc1)C(c1ccc(F)cc1)C(C#N)=C(N)O3 (configuration not stated),105.63,5.41
COc1ccc(C2CC(=O)C3=C(C2)NC(C)=C(C(=O)OC(C)C)C3c2cccc(C)c2)cc1OC (configuration not stated),90.91,5.74
CC(C)CC(N)C(=O)N1CCn2c(nc(-c3ccccc3)c2Nc2ccc3c(c2)OCO3)C1 (configuration not stated),–,6.73
O=C1N(Cc2cc3ccccc3s2)CC2CN(Cc3ccsc3)CCN12 (configuration not stated),–,7.59
CC1(C)N=C(N)N=C(N)N1c1ccc(Oc2ccc(Cl)cc2)c(Cl)c1.Cl,27.76,7.14
COc1ccc2sc(Nc3nc(-c4ccccn4)cs3)nc2c1,28.91,6.80
COc1cccc(N2C(N)=NC(N)=NC2(C)C)c1.Cl,38.1,7.53

SMILES,Schizont size [um],pIC50
CN(C)c1ccc(-c2n(C)c3ccccc3[n+]2C)cc1.[Cl-],46.86,6.76
CCCc1ccc(C(=O)NC(=O)c2ccccc2O)cc1,23.17,8.38
NCC(=O)N1CCn2c(nc(-c3ccccc3)c2Nc2ccc3c(c2)OCO3)C1,–,6.66
Cc1cc(Nc2cccc(F)c2)nc(NCc2ccccc2)n1,73.06,5.96
CCCCn1c(NN=C2C(=O)Nc3ccccc32)nc2c1c(=O)[nH]c(=O)n2C,172.53,< 5.00
CCN(CC)c1ccc(N=Cc2ccc(Sc3nc4ccccc4s3)o2)cc1,152.6,< 5.00
O=C1Nc2ccccc2C12Nc1ccccc1-c1nc3ccccc3n12 (configuration not stated),165.43,< 5.00
Cc1ccc(Nc2cc(C)nc(NCc3ccccc3)n2)c(C)c1,89.14,5.89
CC(=O)Nc1cccc(-c2cncc(-c3ccc(C(=O)O)cc3)n2)c1,–,< 5.00
CCCN(CCC)CCCNc1ccc(C(=O)Nc2ccc(C)c(F)c2)cc1[N+](=O)[O-],83.5,6.19
Clc1ncnc2ncn(Cc3ccccc3)c12,220.34,< 5.00
Oc1cccc2ccc(Nc3ccccn3)nc12,30.16,6.85
Cc1ncc(CCCCN(C)C)c2c1[nH]c1ccccc12,132.56,5.56
Cc1ccc(-n2c(-c3ccccc3)cc(C=NNC(=O)c3cccc(O)c3)c2-c2ccccc2)cc1,26.72,7.69
CC(c1nc2ccccc2c(=O)n1C)N1CCN(C(=O)C(C)(C)C)CC1 (configuration not stated),–,6.31
OC1=C2C(=Nc3ccccc3SC2c2ccc(Br)cc2)c2ccccc21 (configuration not stated),34.03,6.49
Cc1ccc(-c2cc(C(=O)OCC(=O)c3cccc([N+](=O)[O-])c3)c3cc(C)ccc3n2)cc1,180.05,< 5.00
CCCCC(=O)NC(c1cccc([N+](=O)[O-])c1)c1ccc2cccnc2c1O (configuration not stated),23.69,6.35
Cc1ccc(CSCc2ccc(C(=O)NC3CC3)o2)cc1,25.36,7.33
CC[n+]1c(C=C2C=CN(C)C=C2)ccc2cc(C)ccc21.[I-],25.57,6.77
COc1ccc(NC(=O)COc2ccccc2C(C)C)c(OC)c1,202.59,< 5.00
CCc1ccccc1NC(C)=O,188.81,< 5.00
c1ccc2cc3c(N4CCN(CCN5CCN(c6ccnc7cc8ccccc8cc67)CC5)CC4)ccnc3cc2c1,135.69,5.54
CC(C)(C)c1ccc(Oc2ccc(N3C(=O)C4CC=CCC4C3=O)cc2)cc1 (configuration not stated),180.99,< 5.00
CC(=O)N(C)C1=C(N2CCCC2)C(=O)c2ccccc2C1=O,123.79,5.31
O=C(NC1CC1)c1ccc(CSCc2ccccc2Cl)o1,26.09,6.85
